The results in this text go back to PubChem BioAssay.

Calls of active or inactive are those of the source.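 How the source made its calls, unless noted: active means viability loss from added drug above about 55%, and viability with drug at most 40%, in both replicates (limit read from the data, passing the limit was not always enough); inconclusive means both conditions met in only one replicate; inactive means neither replicate meets both conditions.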

Assay [1] can be described thus: Her2 expression decrease, cell viability multiplex – SKBR3 breast tumor cells, AlphaScreen, ATP viability, primary screen (AID 461;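 active means Her2 level under about 52% in both replicate screens, with viability over 70% of control, limit read from the data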;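 on Her2 level: lower value means less Her2 protein in the cells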;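 on viability: percent of carrier control wells set as 100% viability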). Conditions: SKBR3 Her2 protein level, 18-24 h, measured here: SKBR3 viability, ATP luminescence, at 10 µM. (In general: In Alpha technology, singlet oxygen from a donor bead excites a nearby acceptor bead.)
Assay [2] addresses Receptor tyrosine-protein kinase erbB-2 (Homo sapiens) (UniProt P04626). Described as above. Conditions: 18-24 h, at 10 µM, stronger effect = lower value.
The nature of assay [3]: reduced viability of SK-BR-3 breast cancer cells – cell-based, 24 h, human, pilot screen (AID 572;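 active means viability at or below 10% of carrier control in both of two separate runs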;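 further: compound exposure lasted between 18 and 24 h rather than exactly 24 h; 100% = carrier-treated control wells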). Conditions: SK-BR-3 viability, CellTiter-Glo luminescence, at 10 µM, stronger effect = lower value. (ATP-based viability assays read luminescence as a measure of living cells.)
Assay [4] can be described thus: HUVEC growth inhibition – cell-based, human, primary screen (AID 575;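 active means viability at or below 30% in both replicate assays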;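 further: 100% = median of untreated cell wells with 0.1% DMSO on each plate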). Conditions: HUVEC proliferation, CellTiter-Glo luminescence, 72 h; at 10 µM; stronger effect = lower value. The gist of the method:
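Material: primary human umbilical vein endothelial cells / Schedule: 72 h exposure, 37 °C, 5% CO2, 30 min RT equilibration / Signal: ATP-based CellTiter-Glo luminescent read / Read-out basis: percent of median DMSO-control luminescence / Control set: 32 DMSO-only cell-control wells (high), 32 MePR drug-control wells (low) per plate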

The nature of assay [5]: H69AR cell proliferation blockers – human, duplicate replicates, primary screen (AID 580;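 active means viability at or under a set limit in both replicates, limit being median viability minus 3 SD, cut at about 48% in these data, passing the limit was not always enough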;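 further: 100% = mean luminescence of untreated wells and 0% = no signal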). Conditions: H69AR lung tumor cells viability, ATP luminescence, 72 h; at 10 µM; stronger effect = lower value.
Assay [6] is described as follows: MRP1 drug-resistance reversers in H69AR cells – cell-based, doxorubicin co-treatment, pilot screen (AID 601). Conditions: CellTiter-Glo, 72 h, at 10 µM; for differential viability (reversal): stronger effect = higher value.
The nature of assay [7]: yeast transport mutant growth inhibition pilot in 384-well plates, post-Golgi transport modulator project (AID 636; in the data active means inhibition above about 31%). Conditions: absorbance 615 nm, about 18 h, stronger effect = higher value.
A short description of assay [8]: growth suppression of yeast trafficking mutant, preliminary HTS, modulators of trafficking downstream of Golgi apparatus project, 1536-format plate, OD 615 nm (AID 637; in the data active means inhibition above about 30%). Conditions: yeast transport mutant growth, absorbance 615 nm, 18 h; stronger effect = higher value.
The mark [9] stands for this setting: H69AR cells + 2 uM doxorubicin, measured here: viability with 2 uM doxorubicin, stronger effect = lower value.
Where [10] appears, read: H69AR cells, compound alone cytotoxicity.

Sequence of Receptor tyrosine-protein kinase erbB-2 (Homo sapiens) (P04626 whole entry, looked up): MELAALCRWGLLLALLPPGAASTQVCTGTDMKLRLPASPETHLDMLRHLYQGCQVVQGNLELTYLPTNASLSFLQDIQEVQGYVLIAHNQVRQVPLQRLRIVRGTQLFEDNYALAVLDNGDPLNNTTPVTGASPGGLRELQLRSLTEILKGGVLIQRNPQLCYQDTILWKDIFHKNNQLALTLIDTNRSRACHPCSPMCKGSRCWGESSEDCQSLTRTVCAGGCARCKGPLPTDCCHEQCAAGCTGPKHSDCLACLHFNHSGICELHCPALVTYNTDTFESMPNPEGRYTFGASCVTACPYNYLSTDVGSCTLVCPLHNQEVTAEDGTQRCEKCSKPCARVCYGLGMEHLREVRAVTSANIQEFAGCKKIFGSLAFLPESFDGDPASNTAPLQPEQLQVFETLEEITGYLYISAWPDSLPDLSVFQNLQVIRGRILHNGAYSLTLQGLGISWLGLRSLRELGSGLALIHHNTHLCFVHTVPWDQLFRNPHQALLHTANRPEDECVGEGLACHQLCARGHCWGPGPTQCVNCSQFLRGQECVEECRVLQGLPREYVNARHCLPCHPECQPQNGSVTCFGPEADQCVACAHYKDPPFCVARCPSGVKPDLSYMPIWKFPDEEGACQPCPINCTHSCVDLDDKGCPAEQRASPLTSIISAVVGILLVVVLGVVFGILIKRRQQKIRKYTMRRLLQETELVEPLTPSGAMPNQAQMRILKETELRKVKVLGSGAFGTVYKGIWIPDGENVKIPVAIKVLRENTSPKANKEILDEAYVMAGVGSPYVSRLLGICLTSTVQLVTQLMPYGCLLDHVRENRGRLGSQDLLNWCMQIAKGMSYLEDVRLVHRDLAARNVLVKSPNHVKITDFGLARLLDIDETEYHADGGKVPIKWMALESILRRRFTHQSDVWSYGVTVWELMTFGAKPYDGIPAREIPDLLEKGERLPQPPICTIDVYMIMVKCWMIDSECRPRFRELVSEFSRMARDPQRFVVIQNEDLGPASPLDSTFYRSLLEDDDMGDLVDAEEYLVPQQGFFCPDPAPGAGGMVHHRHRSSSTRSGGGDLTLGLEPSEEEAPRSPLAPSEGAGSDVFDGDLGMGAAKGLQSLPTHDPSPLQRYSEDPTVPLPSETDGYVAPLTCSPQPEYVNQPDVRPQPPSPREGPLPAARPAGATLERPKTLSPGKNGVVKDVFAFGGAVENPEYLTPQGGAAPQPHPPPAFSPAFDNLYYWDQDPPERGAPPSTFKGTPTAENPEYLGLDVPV

For the compound `COC(=O)c1ccccc1NC(=O)Nc1cccs1`, the viability – broadly, a read-out of living cells in per cent, often relative to untreated cells – was 99.5% in assay [1]; 99.5% (inactive) in assay [3]; 84.3% (inactive) in assay [4]; 82.4% (inactive) in assay [5]; 74.9% in assay [6] (setting [9]); 82.4% in assay [6] (setting [10]). Moreover, the Her2 level in assay [2] was 90.5% (inactive). For the same compound, the differential viability (reversal) in assay [6] (H69AR cells + 2 uM doxorubicin) was 7.46% (inactive). Also, the figures for the inhibition in assay [7] and in assay [8] were -3.73% (inactive) and 0% (inactive), respectively.
For the compound `CCCCCC(=O)N1CC2(C)CN(C(=O)CCCCC)CC(C)(C1)C2=O`, the viability was 87% in assay [1]; 87% (inactive) in assay [3]; 96.9% (inactive) in assay [4]; 87.5% (inactive) in assay [5]; 83.4% in assay [6] (setting [9]); 87.5% in assay [6] (setting [10]). Moreover, the Her2 level in assay [2] is 93% (inactive). In addition, in assay [6] (H69AR cells + 2 uM doxorubicin), the differential viability (reversal) is 4.14% (inactive). Also, the inhibition (usually the relative decrease from the control value, in per cent) in assay [7] was 0.9% (inactive); in assay [8], 6.67% (inactive).
For the compound `CCOc1ccc(/C=N/n2cnnc2)cc1`, the viability is 101% in assay [1]; 101% (inactive) in assay [3]; 78.8% (inactive) in assay [4]; 96.7% (inactive) in assay [5]; 88.9% in assay [6] (setting [9]); 96.7% in assay [6] (setting [10]). Besides, the Her2 level in assay [2] was 94.5% (inactive). Also, the differential viability (reversal) in assay [6] (H69AR cells + 2 uM doxorubicin) is 7.86% (inactive). Moreover, the inhibition is -0.52% (inactive) in assay [7] and -3.93% (inactive) in assay [8].
Regarding `O=C(COc1ccccc1Cl)OCC(=O)N1CCN(S(=O)(=O)c2ccccc2)CC1`, the viability in assay [1] was 101%; in assay [3], 101% (inactive); in assay [4], 89.4% (inactive); in assay [5], 87.4% (inactive); in assay [6] (setting [9]) it was 89.2%; in assay [6] (setting [10]), 87.4%. Besides, in assay [2], the Her2 level was 85% (inactive). The differential viability (reversal) in assay [6] (H69AR cells + 2 uM doxorubicin) is -1.84% (inactive). In addition, the inhibition is -6.13% (inactive) in assay [7] and -2.79% (inactive) in assay [8].
Regarding `CNc1ccc(C(O)(C(F)(F)F)C(F)(F)F)cc1C(O)(C(F)(F)F)C(F)(F)F`, the viability in assay [1] is 98%; in assay [3], 98% (inactive); in assay [4], 76.8% (inactive); in assay [5], 80.7% (inactive); in assay [6] (setting [9]), 84%; in assay [6] (setting [10]) it was 80.7%. Also, in assay [2], the Her2 level was 73% (inactive). For the same compound, the differential viability (reversal) in assay [6] (H69AR cells + 2 uM doxorubicin) was -3.27% (inactive). Also, the inhibition in assay [7] was -5.33% (inactive); in assay [8], 5.25% (inactive).
Regarding `COc1ccc(OC)c(C(=O)CSc2nc3ncccc3[nH]2)c1`, the viability was 94% in assay [1]; 94% (inactive) in assay [3]; 96.6% (inactive) in assay [4]; 88.9% (inactive) in assay [5]; 81.1% in assay [6] (setting [9]); 88.9% in assay [6] (setting [10]). For the same compound, in assay [2], the Her2 level was 108% (inactive). Besides, the differential viability (reversal) in assay [6] (H69AR cells + 2 uM doxorubicin) is 7.8% (inactive). The values for the inhibition in assay [7] and in assay [8] were -1.17% (inactive) and 12.5% (inactive), respectively.
As for `O=C1c2ccccc2-c2nc3ncnn3c(-c3ccccc3)c21`, the viability in assay [1] was 93.5%; in assay [3], 93.5% (inactive); in assay [4], 103% (inactive); in assay [5], 102% (inactive); in assay [6] (setting [9]), 93.2%; in assay [6] (setting [10]) it was 102%. In addition, the Her2 level in assay [2] is 105% (inactive). In assay [6] (H69AR cells + 2 uM doxorubicin), the differential viability (reversal) is 8.68% (inactive). Also, the results for the inhibition in assay [7] and in assay [8] were 1.97% (inactive) and -3.45% (inactive), respectively.
On to `COc1ccc(N2C(=O)C3C4C=CC(C4)C3C2=O)nn1` (stereo not given), for which the viability was 104% in assay [1]; 104% (inactive) in assay [3]; 99.6% (inactive) in assay [4]; 99.2% (inactive) in assay [5]; 81.8% in assay [6] (setting [9]); 99.2% in assay [6] (setting [10]). Also, the Her2 level in assay [2] was 106% (inactive). Besides, in assay [6] (H69AR cells + 2 uM doxorubicin), the differential viability (reversal) is 17.4% (inactive). In addition, the values for the inhibition in assay [7] and in assay [8] were -0.91% (inactive) and -4.59% (inactive), respectively.
As for `CC1CN(c2nc3ccccc3nc2C(C#N)C(=O)OC2CCCCC2)CC(C)O1` (stereo not given), the viability in assay [1] was 94%; in assay [3], 94% (inactive); in assay [4] it was 78.7% (inactive); in assay [5] it was 96.1% (inactive); in assay [6] (setting [9]), 83.5%; in assay [6] (setting [10]) it was 96.1%. Besides, the Her2 level in assay [2] is 97% (inactive). Also, the differential viability (reversal) in assay [6] (H69AR cells + 2 uM doxorubicin) is 12.6% (inactive). Besides, the inhibition in assay [7] was -5.07% (inactive); in assay [8] it was 2.54% (inactive).
On to `COC(=O)c1ccnc(/C=N/O)c1`, for which the viability in assay [1] is 95%; in assay [3] it was 95% (inactive); in assay [4], 99.8% (inactive); in assay [5] it was 88.1% (inactive); in assay [6] (setting [9]), 81%; in assay [6] (setting [10]), 88.1%. Also, the Her2 level in assay [2] was 76% (inactive). In addition, the differential viability (reversal) in assay [6] (H69AR cells + 2 uM doxorubicin) is 7.13% (inactive). In addition, the inhibition is -3.92% (inactive) in assay [7] and 2.7% (inactive) in assay [8].
For `c1cc2c(cc1C1=Nn3c(nnc3C3CCCCC3)SC1)OCO2`, the viability in assay [1] is 133%; in assay [3], 133% (inactive); in assay [4] it was 64.8% (inactive); in assay [5], 9.93% (active); in assay [6] (setting [9]) it was 77.3%; in assay [6] (setting [10]), 9.93%. Moreover, in assay [2], the Her2 level is 108% (inactive). Also, the differential viability (reversal) in assay [6] (H69AR cells + 2 uM doxorubicin) is -67.4% (inactive). Moreover, the inhibition in assay [7] is -1.84% (inactive); in assay [8] it was 3.06% (inactive).
`Cc1ccc2[nH]c(=O)c(C(c3nnnn3CCc3ccccc3)N3CCOCC3)cc2c1` (stereo not given): the viability in assay [1] was 86%; in assay [3], 86% (inactive); in assay [4] it was 76.9% (inactive); in assay [5] it was 100% (inactive); in assay [6] (setting [9]), 87.8%; in assay [6] (setting [10]), 100%. The Her2 level in assay [2] was 87.5% (inactive). The differential viability (reversal) in assay [6] (H69AR cells + 2 uM doxorubicin) was 12.1% (inactive). Besides, the inhibition is -5.95% (inactive) in assay [7] and -0.49% (inactive) in assay [8].
With `CN1C(=O)C(O)(CC(=O)c2ccc3c(c2)OCO3)c2ccccc21` (stereo not given), the viability in assay [1] was 99.5%; in assay [3], 99.5% (inactive); in assay [4], 84.7% (inactive); in assay [5], 82.5% (inactive); in assay [6] (setting [9]), 73.3%; in assay [6] (setting [10]), 82.5%. For the same compound, the Her2 level in assay [2] is 90.5% (inactive). Moreover, the differential viability (reversal) in assay [6] (H69AR cells + 2 uM doxorubicin) is 9.22% (inactive). Also, the inhibition in assay [7] is 0.52% (inactive); in assay [8], -0.83% (inactive).
Regarding `O=C(COc1ccccc1)Nc1ccccc1N1CCN(c2ccccc2)CC1`, the viability in assay [1] was 80%; in assay [3] it was 80% (inactive); in assay [4] it was 96% (inactive); in assay [5] it was 84.2% (inactive); in assay [6] (setting [9]) it was 82.6%; in assay [6] (setting [10]), 84.2%. Besides, the Her2 level in assay [2] is 86% (inactive). Besides, the differential viability (reversal) in assay [6] (H69AR cells + 2 uM doxorubicin) is 1.58% (inactive). Also, the inhibition is -4.27% (inactive) in assay [7] and 2.62% (inactive) in assay [8].
